Measured values: PMC7931646 (The Journal of Experimental Medicine, 2021)
Where two headings read alike, the source gives them in different places.

Assays:
[1] = target: NK3 (Homo sapiens, UniProt P29371); assay: CEREP off-target radioligand binding panel; details: read-out: inhibition of ligand binding
Summary of the method: (§1)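 CEREP secondary-pharmacology panel of 55 receptors, transporters and ion channels. Test compound at 10 µM was assessed for inhibition of binding of a radiolabelled reference ligand specific to each target. Result is percent inhibition of ligand binding.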

[2] = target: hERG channel (Homo sapiens, UniProt Q12809); assay: Patch-Xpress patch-clamp hERG assay in HEK-293 cells; type: cell-based
[3] = Kinetic solubility in simulated intestinal fluids; type: physicochemical
Summary of the method: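 Dissolved test compound concentration in FaSSIF or FeSSIF simulated intestinal fluids, determined by UV/Vis absorbance.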

[4] = target: dopamine D1 (Homo sapiens, UniProt P21728); assay: CEREP off-target radioligand binding panel; details: read-out: inhibition of ligand binding
Summary of the method: as §1

[5] = tested on: Aβ42, Aβ40, Aβ38 in plasma, brain and CSF; assay: 9-d repeat-dose pharmacodynamics in male Sprague-Dawley rats; type: in vivo, rat; details: 5 mg/kg po daily 9 d, 4 h post dose
Summary of the method: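 Male Sprague-Dawley rats, n = 14 per dose level, received vehicle (80% PEG 400, 20% water, 0.1% Tween 20) or test compound at 5, 25 or 50 mg/kg orally once daily for 9 d. Sampling was 4 h after the day-9 dose: plasma, brain extracts, and CSF from the cisterna magnum. Aβ38/40/42 were measured by MSD multiplex assay. Results are mean ± SEM, analysed by ANOVA.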

[6] = Single-dose i.v./po PK in male CD-1 mice; type: in vivo, mouse; details: for clearance: male, CD-1, mouse, plasma, iv, 1 mg/kg
Summary of the method: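 CD-1 mice received a single i.v. dose of 1 mg/kg (n = 12) or an oral gavage dose of 5 mg/kg (n = 12). Brains were collected at 1, 4, 8 and 12 h. Oral bioavailability came from i.v./po comparison; fabs came from kinetic analysis.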

[7] = Plasma protein binding, equilibrium dialysis; type: in vitro ADME; details: rat
Summary of the method: (§2)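 Equilibrium dialysis of test compound in human, rat or mouse plasma against buffer across a semipermeable membrane. Compound concentrations in both compartments were measured by LC/MS, and percent bound was derived from them.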

[8] = MDR1-MDCK permeability; type: in vitro ADME; details: dog
Summary of the method: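 Transport across MDR1-MDCK cell monolayers. Apparent permeability was measured in the apical-to-basolateral direction (× 10−6 cm/s). Efflux ratio was calculated as Papp B-A / Papp A-B.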

[9] = Metabolite profile in hepatocytes; type: in vitro ADME; details: metabolite profiling in five species (mouse, rat, dog, NHP, human)
Summary of the method: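 Test compound at 1 µM was incubated at 37°C for 4 h with cryopreserved hepatocytes from mouse, rat, dog, monkey or human. Metabolite masses and relative abundance came from HPLC/MS/MS peak areas. Structures were characterised by LC/MS/MS on a Q-Trap instrument.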

[10] = Liver microsomal stability, rat; type: in vitro ADME; details: liver microsomes
Summary of the method: (§3)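 Test compound at 1 µM was incubated for 30 min with liver microsomes at 1 mg/ml (human, rat or mouse). Result is percent of parent compound remaining.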

[11] = Human PK and 50% effective dose projection
[12] = Plasma protein binding, equilibrium dialysis; type: in vitro ADME; details: mouse
Summary of the method: as §2

[13] = target: CYP450 3A4 (Homo sapiens, UniProt P08684); assay: CYP450 inhibition, recombinant isoform; type: in vitro ADME
Summary of the method: (§4)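 Recombinant human CYP450 isoforms were incubated with isoform-specific probe substrates; for CYP3A4 these were midazolam and testosterone. Inhibition was quantified by LC-MS/MS analysis of probe-substrate turnover.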

[14] = tested on: chloride channel (γ-aminobutyric acid–gated); assay: CEREP off-target radioligand binding panel; details: 10 µM
Summary of the method: as §1

[15] = target: histamine H1 (Homo sapiens, UniProt P35367); assay: CEREP off-target radioligand binding panel; details: read-out: inhibition of ligand binding
Summary of the method: as §1

[16] = Estimation of effective AUC and unbound Ceffective in rodents
[17] = target: CYP450 2C19 (Homo sapiens, UniProt P33261); assay: CYP450 inhibition, recombinant isoform; type: in vitro ADME
Summary of the method: as §4

[18] = Kinetic aqueous solubility, PBS pH 7.4; type: physicochemical; details: PBS buffer, pH 7.4, aqueous buffer, kinetic from dmso stock
Summary of the method: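 Kinetic solubility in PBS at pH 7.4, read by UV/Vis absorbance and reported in micromolar.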

[19] = tested on: S. typhimurium strains TA1535, TA1537, TA98, TA100 and E. coli strain WP2 (uvrA); assay: GLP Salmonella–Escherichia coli/microsome plate incorporation; type: cell-based, Salmonella typhimurium; details: two S. typhimurium strains (T98 and T100), only with Aroclor-induced rat liver S9
Summary of the method: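 GLP plate-incorporation mutagenicity test using S. typhimurium TA1535, TA1537, TA98 and TA100 and E. coli WP2 (uvrA). Each strain was run with and without a metabolic activation mix of Aroclor 1254–induced rat liver microsomes (S9). Read-out is revertant bacterial growth.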

[20] = Plasma protein binding, equilibrium dialysis; type: in vitro ADME; details: human
Summary of the method: as §2

[21] = Liver microsomal stability, mouse; type: in vitro ADME; details: liver microsomes
Summary of the method: as §3

[22] = tested on: κ opioid receptors; assay: CEREP off-target radioligand binding panel; details: 10 µM
Summary of the method: as §1

[23] = 7-d dose range-finding toxicity and toxicokinetic study in rats; type: in vivo, rat
[24] = GLP cardiopulmonary safety pharmacology study in NHPs; type: in vivo, NHP; details: NHPs, 10, 30 and 60 mg/kg
[25] = Single-dose i.v./po PK in cynomolgus macaques; type: in vivo, cynomolgus macaque; details: for clearance: male, cynomolgus monkey, plasma, iv, 1 mg/kg
Summary of the method: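 Cynomolgus monkeys received a single i.v. dose of 1 mg/kg. Whole blood was collected at set time points and processed to plasma. Drug levels were measured with a bioanalytical method validated for NHP plasma. Clearance was derived from the plasma concentration–time data.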

Chain of hERG channel (Q12809 whole entry): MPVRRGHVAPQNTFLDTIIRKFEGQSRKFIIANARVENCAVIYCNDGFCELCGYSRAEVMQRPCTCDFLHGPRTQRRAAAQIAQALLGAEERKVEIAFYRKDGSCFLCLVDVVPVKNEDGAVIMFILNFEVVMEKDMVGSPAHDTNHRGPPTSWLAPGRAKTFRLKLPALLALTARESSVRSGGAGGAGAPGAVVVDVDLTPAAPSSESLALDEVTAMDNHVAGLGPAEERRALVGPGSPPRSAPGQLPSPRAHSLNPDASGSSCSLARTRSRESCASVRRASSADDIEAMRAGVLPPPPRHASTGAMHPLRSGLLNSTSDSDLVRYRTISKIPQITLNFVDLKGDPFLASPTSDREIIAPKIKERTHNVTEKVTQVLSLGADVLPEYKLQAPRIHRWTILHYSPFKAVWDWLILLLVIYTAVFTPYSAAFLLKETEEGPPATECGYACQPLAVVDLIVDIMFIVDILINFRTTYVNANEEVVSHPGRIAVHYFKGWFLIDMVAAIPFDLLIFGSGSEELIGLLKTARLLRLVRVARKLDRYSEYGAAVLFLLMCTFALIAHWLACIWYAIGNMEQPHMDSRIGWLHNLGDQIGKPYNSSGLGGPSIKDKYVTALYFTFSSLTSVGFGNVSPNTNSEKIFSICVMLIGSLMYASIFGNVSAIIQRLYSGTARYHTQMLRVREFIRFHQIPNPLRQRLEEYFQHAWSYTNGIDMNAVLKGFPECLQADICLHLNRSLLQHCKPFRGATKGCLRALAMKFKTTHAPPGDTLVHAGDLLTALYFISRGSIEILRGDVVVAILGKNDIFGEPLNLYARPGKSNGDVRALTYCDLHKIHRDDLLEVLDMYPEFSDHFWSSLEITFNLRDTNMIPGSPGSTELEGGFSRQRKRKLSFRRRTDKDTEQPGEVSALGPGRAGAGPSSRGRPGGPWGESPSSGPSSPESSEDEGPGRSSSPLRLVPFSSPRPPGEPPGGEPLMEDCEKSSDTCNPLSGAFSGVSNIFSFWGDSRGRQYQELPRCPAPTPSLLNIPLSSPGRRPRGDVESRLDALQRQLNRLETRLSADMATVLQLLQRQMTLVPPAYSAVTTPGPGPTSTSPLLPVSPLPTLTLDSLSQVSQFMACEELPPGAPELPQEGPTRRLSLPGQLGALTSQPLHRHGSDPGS
Chain of CYP450 3A4 (P08684 whole entry, canonical isoform): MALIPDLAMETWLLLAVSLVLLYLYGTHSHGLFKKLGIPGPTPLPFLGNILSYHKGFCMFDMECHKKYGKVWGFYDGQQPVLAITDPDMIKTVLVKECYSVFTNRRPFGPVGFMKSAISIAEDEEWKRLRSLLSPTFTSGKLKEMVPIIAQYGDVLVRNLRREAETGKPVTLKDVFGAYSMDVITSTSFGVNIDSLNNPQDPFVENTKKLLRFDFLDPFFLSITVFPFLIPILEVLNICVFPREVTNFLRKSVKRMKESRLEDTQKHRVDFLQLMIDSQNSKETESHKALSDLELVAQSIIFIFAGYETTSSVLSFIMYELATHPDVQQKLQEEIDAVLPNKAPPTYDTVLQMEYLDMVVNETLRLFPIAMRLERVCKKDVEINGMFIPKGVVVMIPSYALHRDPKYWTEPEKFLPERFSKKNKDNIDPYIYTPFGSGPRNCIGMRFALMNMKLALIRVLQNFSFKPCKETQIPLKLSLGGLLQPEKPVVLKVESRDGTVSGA
Chain of CYP450 2C19 (P33261 whole entry, canonical isoform): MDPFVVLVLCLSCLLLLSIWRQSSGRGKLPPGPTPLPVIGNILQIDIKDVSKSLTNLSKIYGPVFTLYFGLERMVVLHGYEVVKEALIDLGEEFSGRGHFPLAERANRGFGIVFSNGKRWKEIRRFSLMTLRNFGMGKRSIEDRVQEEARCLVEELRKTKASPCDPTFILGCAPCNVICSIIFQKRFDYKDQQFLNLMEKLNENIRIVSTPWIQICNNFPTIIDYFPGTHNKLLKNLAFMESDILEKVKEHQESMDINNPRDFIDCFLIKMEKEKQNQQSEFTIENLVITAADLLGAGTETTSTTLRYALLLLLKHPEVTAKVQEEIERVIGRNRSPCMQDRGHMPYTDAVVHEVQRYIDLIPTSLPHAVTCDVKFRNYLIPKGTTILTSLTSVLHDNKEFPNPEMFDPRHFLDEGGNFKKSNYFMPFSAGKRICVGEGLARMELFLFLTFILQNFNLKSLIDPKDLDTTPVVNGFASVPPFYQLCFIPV
Chain of NK3 (P29371 whole entry): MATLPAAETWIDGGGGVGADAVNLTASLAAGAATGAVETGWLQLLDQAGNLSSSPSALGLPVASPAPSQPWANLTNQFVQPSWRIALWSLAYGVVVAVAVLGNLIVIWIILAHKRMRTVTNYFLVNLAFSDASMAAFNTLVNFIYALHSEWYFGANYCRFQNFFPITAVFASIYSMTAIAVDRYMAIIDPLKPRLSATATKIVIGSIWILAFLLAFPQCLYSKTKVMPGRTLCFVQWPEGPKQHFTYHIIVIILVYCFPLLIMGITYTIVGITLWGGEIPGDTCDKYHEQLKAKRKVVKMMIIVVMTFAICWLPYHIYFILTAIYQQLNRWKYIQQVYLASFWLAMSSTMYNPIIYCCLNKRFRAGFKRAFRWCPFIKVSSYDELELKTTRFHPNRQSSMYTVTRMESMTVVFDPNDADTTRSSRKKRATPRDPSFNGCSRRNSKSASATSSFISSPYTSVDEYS
Chain of dopamine D1 (P21728 whole entry): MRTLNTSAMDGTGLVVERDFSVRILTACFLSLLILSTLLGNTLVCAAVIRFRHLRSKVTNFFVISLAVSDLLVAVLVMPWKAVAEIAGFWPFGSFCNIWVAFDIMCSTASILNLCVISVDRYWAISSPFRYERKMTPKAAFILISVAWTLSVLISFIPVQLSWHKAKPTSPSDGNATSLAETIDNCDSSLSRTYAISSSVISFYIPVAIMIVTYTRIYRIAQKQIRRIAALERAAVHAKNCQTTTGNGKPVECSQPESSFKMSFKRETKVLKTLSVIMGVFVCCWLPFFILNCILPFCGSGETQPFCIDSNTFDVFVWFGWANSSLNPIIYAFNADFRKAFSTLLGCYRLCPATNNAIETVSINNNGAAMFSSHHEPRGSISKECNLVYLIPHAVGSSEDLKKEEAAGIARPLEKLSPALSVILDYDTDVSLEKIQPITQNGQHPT
Chain of histamine H1 (P35367 whole entry): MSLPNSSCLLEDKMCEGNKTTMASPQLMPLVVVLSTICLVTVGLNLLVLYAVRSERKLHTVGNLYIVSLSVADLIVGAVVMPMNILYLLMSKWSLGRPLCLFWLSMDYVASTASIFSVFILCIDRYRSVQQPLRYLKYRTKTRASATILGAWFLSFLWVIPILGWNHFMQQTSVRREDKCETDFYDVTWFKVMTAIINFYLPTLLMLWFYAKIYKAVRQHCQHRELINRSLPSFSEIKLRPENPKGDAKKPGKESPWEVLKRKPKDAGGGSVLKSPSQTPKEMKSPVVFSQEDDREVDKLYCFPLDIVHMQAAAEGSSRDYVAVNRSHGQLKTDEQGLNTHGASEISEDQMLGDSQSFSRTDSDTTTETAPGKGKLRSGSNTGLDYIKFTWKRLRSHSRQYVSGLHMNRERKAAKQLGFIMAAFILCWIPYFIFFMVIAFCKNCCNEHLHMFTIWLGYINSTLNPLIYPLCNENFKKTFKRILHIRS

COc1nc(-c2cc(C)c(N[C@@H](C)c3cc(F)cc(F)c3)nn2)ccc1-n1cnc(C)c1 [Compound 2, (S)-N-(1-(3,5-difluorophenyl)ethyl)-6-(6-methoxy-5-(4-methyl-1H-imidazol-1-yl)pyridin-2-yl)-4-methylpyridazin-3-amine]
inhibition at 10 µM [1]: > 50%
IC50 [2]: 7.3 µM
safety margin between Aβ42 IC50 and hERG IC20 [2]: > 100 fold
IC20 ([2]; human, HEK-293 cells expressing hERG): 1.3 µM
FaSSIF dissolved compound concentration ([3]; FaSSIF pH 6.5, UV/Vis absorbance): 80
FeSSIF dissolved compound concentration ([3]; FeSSIF pH 5.8, UV/Vis absorbance): 79
inhibition at 10 µM [4]: > 50%
Brain % Aβ42 ∆ vs vehicle (↓ reduction) [5]: 54%
Brain %Aβ40 ∆ vs vehicle (↓ reduction) [5]: 29%
CSF % Aβ42 ∆ vs vehicle (↓ reduction) [5]: 41%
CSF %Aβ40 ∆ vs vehicle (↓ reduction) [5]: 29%
Plasma % Aβ40 ∆ vs vehicle (↓ reduction) [5]: 57%
Plasma % Aβ42 ∆ vs vehicle (↓ reduction) [5]: 78%
clearance ([6]; CL, mice): 8 mL/min/kg
clearance ([6]; Cl, male CD-1 mice): 8.05 mL/min/kg
CL as percent of reported hepatic blood flow ([6]; mice, hepatic blood flow 95 ml/min/kg): < 10%
fraction of dose absorbed from intestinal lumen (fabs) ([6]; mice, kinetic analysis): ~90%
% PPB R [7]: 99.9%
Papp A→B [8]: 23.3 ×10⁻⁶ cm/s
major metabolites [9]: no major metabolites
unique human metabolites [9]: absence of any unique human metabolites
remaining at 0.5 h, 1 µM [10]: 76%
fabs in humans (expected) [11]: ~90%
predicted human CL ([11]; allometric scaling from mouse, rat, NHP): ~5 mL/min/kg
AUC ([11]; human, plasma): 4320 ng·h/mL
% PPB M [12]: 99.9%
IC50 [13]: 9.4 µM
IC50 ([13]; CYP450 IC50 3A4 (m), probe substrate midazolam): 42 µM
inhibition of ligand binding [14]: Greater than 50%
inhibition at 10 µM [15]: > 50%
unbound average Ceffective ([16]; plasma unbound fraction 0.1%): ~0.58 ng/mL
unbound average Ceffective ([16]; plasma unbound fraction 1.0%): 5.8 ng/mL
AUC ([16]; rat, plasma): 13800 ng·h/mL
IC50 [17]: 12 µM
solubility kinetic [18]: < 1.3 µM
GLP Ames bacterial mutagenicity result [19]: positive
% PPB H [20]: 99.8%
remaining at 0.5 h, 1 µM [21]: 91%
inhibition of ligand binding [22]: Greater than 50%
NOAEL at 7 d ([23]; both, Sprague-Dawley, rat, in vivo): ≥ 50 mg/kg
safety margin over the efficacious dose (5 mg/kg) ([23]; rats, 7-d DRF): 10–20 fold
effect on electrocardiogram parameters, including corrected QT interval [24]: no significant effect
CL as percent of reported hepatic blood flow ([25]; NHPs, hepatic blood flow 50 ml/min/kg): < 10%
clearance ([25]; CL, NHPs): 5.5 mL/min/kg
clearance ([25]; Cl, NHP): 5.52 mL/min/kg
